# Experimental data taken from ChEMBL document CHEMBL3272173, “Synthesis and biological activity of peptide antagonists of luliberin (luteinizing hormone-releasing hormone)” (J Med Chem, 1979).
# “And” between values parts separate entries of the source, which are not always exact repeats. Identical values can stand only once. Peptide text beside a SMILES is read from it.
# Legend:
# [1] = molecular target: T1, Gonadotropin-releasing hormone receptor (Rattus norvegicus) (UniProt P30969); test: In vitro antagonist activity at GNRHR in CD rat anterior pituitary gland assessed as inhibition of LH-RH-stimulated LH release at compound to LH-RH molar ratio of 4000 after 4 hrs by radioimmunoassay; settings: concentration not given here
# T1 sequence (whole entry): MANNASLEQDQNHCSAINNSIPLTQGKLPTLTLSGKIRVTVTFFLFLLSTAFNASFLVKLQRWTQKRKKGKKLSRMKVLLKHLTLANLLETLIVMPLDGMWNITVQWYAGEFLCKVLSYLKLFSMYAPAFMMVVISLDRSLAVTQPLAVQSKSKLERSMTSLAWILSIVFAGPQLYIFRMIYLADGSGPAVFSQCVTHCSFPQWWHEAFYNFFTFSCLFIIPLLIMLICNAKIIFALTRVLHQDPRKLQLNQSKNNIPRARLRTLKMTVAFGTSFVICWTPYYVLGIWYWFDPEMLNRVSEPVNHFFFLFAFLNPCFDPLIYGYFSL
# Method in brief: (§1)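 Anterior pituitaries from diestrus CD rats (200-250 g) were dissociated enzymatically (collagenase, hyaluronidase, then Viokase). Cells were cultured 4 days at 1.67 × 10^5 cells/mL in DME with 10% horse serum and 2.5% fetal calf serum, then washed serum-free. Duplicate cultures received LH-RH (2-5 × 10^-10 M) with a single analogue concentration in serum-free DME for 4 h at 37 °C. LH in the medium was measured by RIA and reported as % inhibition of LH-RH-stimulated release.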
# [2] = molecular target: T1, Gonadotropin-releasing hormone receptor (Rattus norvegicus); test: In vitro antagonist activity at GNRHR in CD rat anterior pituitary gland assessed as inhibition of LH-RH-stimulated LH release at compound to LH-RH molar ratio of 28 after 4 hrs by radioimmunoassay; settings: concentration not given here; method in brief: as §1
# [3] = molecular target: T1, Gonadotropin-releasing hormone receptor (Rattus norvegicus); test: In vitro antagonist activity at GNRHR in CD rat anterior pituitary gland assessed as ratio of molar concentration of compound to LH-RH for inhibition of LH-RH-stimulated LH release after 4 hrs by radioimmunoassay
# Method in brief: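 Monolayers were cultured 4 days from dissociated anterior pituitary cells of diestrus CD rats. They were exposed in duplicate to LH-RH (2-5 × 10^-10 M) plus multiple analogue concentrations in serum-free DME for 4 h at 37 °C. LH in the medium was measured by radioimmunoassay. The ED50 molar ratio is the analogue:LH-RH molar ratio giving 50% inhibition of LH-RH-stimulated LH release.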
# Rattus norvegicus [4] = test: Antiovulatory activity in CD rat assessed as blockade of ovulation at 1 mg, sc administered as six doses at 1200, 1230, 1300, 1350, 1400 and 1450 hrs during proestrus stage measured during estrus stage by dissecting microscopic analysis; assay type: functional
# Method in brief: (§2)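 Cycling Charles River CD rats were given six subcutaneous injections of analogue in 0.1 mL propylene glycol on the afternoon of proestrus, and controls received vehicle alone. Rats were killed the next morning (estrus). Ovulating animals were scored and ova in the oviducts were counted under a dissecting microscope.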
# Rattus norvegicus [5] = test: Antiovulatory activity in sc dosed CD rat assessed as blockade of ovulation administered as six doses at 1200, 1230, 1300, 1350, 1400 and 1450 hrs during proestrus stage measured during estrus stage by dissecting microscopic analysis; assay type: functional; method in brief: as §2
# [6] = molecular target: T1, Gonadotropin-releasing hormone receptor (Rattus norvegicus); test: In vitro antagonist activity at GNRHR in CD rat anterior pituitary gland assessed as inhibition of LH-RH-stimulated LH release at compound to LH-RH molar ratio of 5 after 4 hrs by radioimmunoassay; settings: concentration not given here; method in brief: as §1
# Rattus norvegicus [7] = test: Antiovulatory activity in CD rat assessed as blockade of ovulation at 5 mg, sc administered as six doses at 1200, 1230, 1300, 1350, 1400 and 1450 hrs during proestrus stage measured during estrus stage by dissecting microscopic analysis; assay type: functional; method in brief: as §2
# [8] = molecular target: T1, Gonadotropin-releasing hormone receptor (Rattus norvegicus); test: In vitro antagonist activity at GNRHR in CD rat anterior pituitary gland assessed as inhibition of LH-RH-stimulated LH release at compound to LH-RH molar ratio of 20 after 4 hrs by radioimmunoassay; settings: concentration not given here; method in brief: as §1
# [9] = molecular target: T1, Gonadotropin-releasing hormone receptor (Rattus norvegicus); test: In vitro antagonist activity at GNRHR in CD rat anterior pituitary gland assessed as inhibition of LH-RH-stimulated LH release at compound to LH-RH molar ratio of 1.7 after 4 hrs by radioimmunoassay; settings: concentration not given here; method in brief: as §1
# [10] = molecular target: T1, Gonadotropin-releasing hormone receptor (Rattus norvegicus); test: In vitro antagonist activity at GNRHR in CD rat anterior pituitary gland assessed as inhibition of LH-RH-stimulated LH release at compound to LH-RH molar ratio of 57 after 4 hrs by radioimmunoassay; settings: concentration not given here; method in brief: as §1
# Rattus norvegicus [11] = test: Antiovulatory activity in CD rat assessed as blockade of ovulation at 0.1 mg, sc administered as six doses at 1200, 1230, 1300, 1350, 1400 and 1450 hrs during proestrus stage measured during estrus stage by dissecting microscopic analysis; assay type: functional; settings: in the assay text read “at 1 mg” for “at 0.1 mg”; method in brief: as §2
# [12] = Solubility of the compound in water; assay type: physicochemical
# [13] = molecular target: T1, Gonadotropin-releasing hormone receptor (Rattus norvegicus); test: In vitro antagonist activity at GNRHR in CD rat anterior pituitary gland assessed as inhibition of LH-RH-stimulated LH release at compound to LH-RH molar ratio of 100 after 4 hrs by radioimmunoassay; settings: concentration not given here; method in brief: as §1
# [14] = molecular target: T1, Gonadotropin-releasing hormone receptor (Rattus norvegicus); test: In vitro antagonist activity at GNRHR in CD rat anterior pituitary gland assessed as inhibition of LH-RH-stimulated LH release at compound to LH-RH molar ratio of 40 after 4 hrs by radioimmunoassay; settings: concentration not given here; method in brief: as §1
# Rattus norvegicus [15] = test: Antiovulatory activity in CD rat assessed as blockade of ovulation at 0.3 mg, sc administered as six doses at 1200, 1230, 1300, 1350, 1400 and 1450 hrs during proestrus stage measured during estrus stage by dissecting microscopic analysis; assay type: functional; method in brief: as §2
# [16] = molecular target: T1, Gonadotropin-releasing hormone receptor (Rattus norvegicus); test: In vitro antagonist activity at GNRHR in CD rat anterior pituitary gland assessed as inhibition of LH-RH-stimulated LH release at compound to LH-RH molar ratio of 2000 after 4 hrs by radioimmunoassay; settings: concentration not given here; method in brief: as §1
# [17] = molecular target: T1, Gonadotropin-releasing hormone receptor (Rattus norvegicus); test: In vitro antagonist activity at GNRHR in CD rat anterior pituitary gland assessed as inhibition of LH-RH-stimulated LH release at compound to LH-RH molar ratio of 10 after 4 hrs by radioimmunoassay; settings: concentration not given here; method in brief: as §1
structure (smiles),measurement,setting,value
CC(C)C[C@H](NC(=O)CNC(=O)[C@H](Cc1ccc(O)cc1)NC(=O)[C@H](CO)NC(=O)[C@H](Cc1c[nH]c2ccccc12)NC(=O)[C@H](Cc1cnc[nH]1)NC(=O)OCc1ccccc1)C(=O)N[C@@H](CCCNC(=N)N)C(=O)N1CCC[C@H]1C(=O)O (HELM PEPTIDE1{[O=C(OCc1ccccc1)[*:2]].H.W.S.Y.G.L.R.P}$$$$V2.0),inhibition,[1],10%
CCNC(=O)[C@@H]1CCCN1C(=O)[C@H](CCCNC(=N)N)NC(=O)[C@H](CC(C)C)NC(=O)[C@@H](CC(C)C)NC(=O)[C@H](Cc1ccc(O)cc1)NC(=O)[C@H](CO)NC(=O)[C@H](Cc1c[nH]c2ccccc12)NC(=O)[C@H](CCC(N)=O)NC(=O)OCc1ccccc1.Cl,inhibition,[2],60%
same,ED50,[3],22.3 molar ratio
same,inhibition (INH),Rattus norvegicus [4],20%
same,ED50,Rattus norvegicus [5],>1 mg
CCNC(=O)[C@@H]1CCCN1C(=O)[C@H](CCCNC(=N)N)NC(=O)[C@H](CC(C)C)NC(=O)[C@H](NC(=O)[C@H](Cc1ccc(O)cc1)NC(=O)[C@H](CO)NC(=O)[C@H](Cc1c[nH]c2ccccc12)NC(=O)[C@H](CCC(N)=O)NC(=O)OCc1ccccc1)[C@@H](O)c1ccccc1,inhibition,[2],82%
same,inhibition,[6],77%
CC(C)C[C@H](NC(=O)CNC(=O)[C@H](Cc1ccc(O)cc1)NC(=O)[C@H](CO)NC(=O)[C@H](Cc1c[nH]c2ccccc12)NC(=O)[C@H](Cc1cnc[nH]1)NC(=O)OCc1ccccc1)C(=O)N[C@@H](CCCNC(=N)N)C(=O)N1CCC[C@H]1C(=O)NCC(=O)O (HELM PEPTIDE1{[O=C(OCc1ccccc1)[*:2]].H.W.S.Y.G.L.R.P.G}$$$$V2.0),inhibition,[1],17%
CC(=O)O.CCNC(=O)[C@@H]1CCCN1C(=O)[C@H](CCCNC(=N)N)NC(=O)[C@H](CC(C)C)NC(=O)[C@@H](Cc1ccccc1)NC(=O)[C@H](Cc1ccc(O)cc1)NC(=O)[C@H](CO)NC(=O)[C@H](Cc1c[nH]c2ccccc12)NC(=O)[C@H](CCC(N)=O)NC(=O)OCc1ccccc1,inhibition (INH),Rattus norvegicus [7],0%
same,ED50,Rattus norvegicus [5],>5 mg
CC(C)C[C@H](NC(=O)[C@@H](Cc1c[nH]c2ccccc12)NC(=O)[C@H](Cc1ccc(O)cc1)NC(=O)[C@H](CO)NC(=O)[C@H](Cc1c[nH]c2ccccc12)NC(=O)[C@H](COCc1ccccc1)NC(=O)OC(C)(C)C)C(=O)N[C@@H](CCCNC(=N)N)C(=O)N1CCC[C@H]1C(=O)NCC(N)=O,inhibition,[8],71%
same,inhibition,[9],64%
same,ED50,[3],1.3 molar ratio and 2 molar ratio
CC(C)C[C@H](NC(=O)CNC(=O)[C@H](Cc1ccc(O)cc1)NC(=O)[C@H](CO)NC(=O)[C@H](Cc1c[nH]c2ccccc12)NC(=O)[C@H](CCC(N)=O)NC(=O)OCc1ccccc1)C(=O)N[C@@H](CCCNC(=N)N)C(=O)N1CCC[C@H]1C(=O)NCC(N)=O.Cl (HELM PEPTIDE1{[O=C(OCc1ccccc1)[*:2]].Q.W.S.Y.G.L.R.P.G.[am]}$$$$V2.0),inhibition,[1],33%
same,ED50,Rattus norvegicus [5],>1 mg
CCNC(=O)[C@@H]1CCCN1C(=O)[C@H](CCCNC(=N)N)NC(=O)[C@H](CC(C)C)NC(=O)[C@@H](Cc1ccccc1)NC(=O)[C@H](Cc1ccc(O)cc1)NC(=O)[C@H](CO)NC(=O)[C@H](Cc1c[nH]c2ccccc12)NC(=O)[C@H](COCc1ccccc1)NC(=O)OC(C)(C)C.Cl,inhibition,[10],91%
same,ED50,[3],19 molar ratio
same,inhibition (INH),Rattus norvegicus [4],0%
same,ED50,Rattus norvegicus [5],>10 mg
CC(C)C[C@H](NC(=O)[C@@H](Cc1c[nH]c2ccccc12)NC(=O)[C@H](Cc1ccc(O)cc1)NC(=O)[C@H](CO)NC(=O)[C@H](Cc1c[nH]c2ccccc12)NC(=O)[C@H](COCc1ccccc1)NC(=O)OC(C)(C)C)C(=O)N[C@@H](CCCNC(=N)N)C(=O)N1CCC[C@H]1C(=O)NCC(N)=O.Cl,inhibition (INH),Rattus norvegicus [11],100%
same,ED50,Rattus norvegicus [5],0.05 mg
same,solubility,[12],1000 µg/mL
CCNC(=O)[C@@H]1CCCN1C(=O)[C@H](CCCNC(=N)N)NC(=O)[C@H](CC(C)C)NC(=O)[C@@H](Cc1ccccc1)NC(=O)[C@H](Cc1ccc(O)cc1)NC(=O)[C@H](CO)NC(=O)[C@H](Cc1c[nH]c2ccccc12)NC(=O)[C@H](CCC(N)=O)NC(=O)OCc1ccccc1,inhibition,[13],70%
same,inhibition,[14],70%
same,ED50,[3],12.8 molar ratio and 7.7 molar ratio
CC(=O)O.CCNC(=O)[C@@H]1CCCN1C(=O)[C@H](CCCNC(=N)N)NC(=O)[C@H](CC(C)C)NC(=O)[C@@H](CCC(N)=O)NC(=O)[C@H](Cc1ccc(O)cc1)NC(=O)[C@H](CO)NC(=O)[C@H](Cc1c[nH]c2ccccc12)NC(=O)[C@H](CCC(N)=O)NC(=O)OCc1ccccc1,inhibition,[2],77%
same,inhibition (INH),Rattus norvegicus [4],20%
same,ED50,Rattus norvegicus [5],>1 mg
CC(=O)O.CCNC(=O)[C@@H]1CCCN1C(=O)[C@H](CCCNC(=N)N)NC(=O)[C@H](CC(C)C)NC(=O)[C@H](NC(=O)[C@H](Cc1ccc(O)cc1)NC(=O)[C@H](CO)NC(=O)[C@H](Cc1c[nH]c2ccccc12)NC(=O)[C@H](CCC(N)=O)NC(=O)OCc1ccccc1)[C@@H](O)c1ccccc1,inhibition (INH),Rattus norvegicus [15],100%
same,ED50,Rattus norvegicus [5],0.1 mg
CC(=O)O.CCNC(=O)[C@@H]1CCCN1C(=O)[C@H](CCCNC(=N)N)NC(=O)[C@H](CC(C)C)NC(=O)[C@@H](CC(N)=O)NC(=O)[C@H](Cc1ccc(O)cc1)NC(=O)[C@H](CO)NC(=O)[C@H](Cc1c[nH]c2ccccc12)NC(=O)[C@H](CCC(N)=O)NC(=O)OCc1ccccc1,inhibition,[16],100%
same,ED50,[3],300 molar ratio
same,inhibition (INH),Rattus norvegicus [4],20%
same,ED50,Rattus norvegicus [5],>1 mg
CCNC(=O)[C@@H]1CCCN1C(=O)[C@H](CCCNC(=N)N)NC(=O)[C@H](CC(C)C)NC(=O)[C@@H](Cc1c[nH]c2ccccc12)NC(=O)[C@H](Cc1ccc(O)cc1)NC(=O)[C@H](CO)NC(=O)[C@H](Cc1c[nH]c2ccccc12)NC(=O)[C@@H](NC(=O)OCc1ccccc1)[C@@H](C)CC.Cl,inhibition,[8],100%
same,ED50,[3],1.5 molar ratio
same,inhibition (INH),Rattus norvegicus [7],0%
same,ED50,Rattus norvegicus [5],>5 mg
CCNC(=O)[C@@H]1CCCN1C(=O)[C@H](CCCNC(=N)N)NC(=O)[C@H](CC(C)C)NC(=O)[C@@H](Cc1ccccc1)NC(=O)[C@H](Cc1ccc(O)cc1)NC(=O)[C@H](CO)NC(=O)[C@H](Cc1c[nH]c2ccccc12)NC(=O)[C@H](COCc1ccccc1)NC(=O)OCc1ccccc1.Cl,inhibition,[17],93%
same,ED50,[3],1.3 molar ratio
same,inhibition (INH),Rattus norvegicus [7],80%
same,ED50,Rattus norvegicus [5],2.5 mg
